{"data": "Published values pooled from the literature", "target": "5'-AMP-activated protein kinase catalytic subunit alpha-2 (PRKAA2, Homo sapiens, UniProt P54646)", "note": "Lines come from different studies, so protocols differ."}
{"SMILES": "CCCOc1ccc(OC)c(F)c1C(=O)c1ccc(C(=O)N[C@@H]2CNC[C@H]2NC(=O)c2ccc3[nH]ncc3c2)cc1", "test": "enzyme activity, inhibitor", "conditions": "50 nM", "endpoint": "remaining activity", "value": "51%"}
{"SMILES": "O=C(O)c1cc(-c2ccc(C3CCNCC3)cc2)c2ccc(-c3ccc(C(F)(F)F)cc3)cc2c1", "test": "cell-free assay, competition with immobilised ligand", "conditions": "1 µM", "endpoint": "remaining binding", "value": "100%"}
{"SMILES": "Cc1cc(NC(=O)c2cccc3cc(-c4cccc5[nH]nc(N)c45)ccc23)ccc1F", "test": "enzyme activity, inhibitor", "conditions": "0.1 µM", "endpoint": "activity vs control", "value": "97%"}
{"SMILES": "c1ccc(CNc2nc(N3CCOc4ccccc43)nc3c2CCCC3)cc1", "test": "target engagement in cells, inhibitor, chemoproteomics", "conditions": "20 mM", "endpoint": "inhibition", "value": "-6.2%"}
{"SMILES": "CN1CC(Oc2cnc(C#N)cc2-c2ccn3nc(NC(=O)C4CC4)cc3c2)C1", "test": "enzyme activity, inhibitor", "conditions": "1 µM", "endpoint": "inhibition", "value": "3%"}
{"SMILES": "CC(=O)N1CCC(c2ccc(C(=O)NC3=NCCN3)cc2C(F)(F)F)CC1", "test": "cell-free assay, competition with immobilised ligand", "conditions": "1 µM", "endpoint": "remaining binding", "value": "100%"}
{"SMILES": "COc1cc(-c2cc(-c3ccc(N4CCNCC4)cc3)cnc2C)cc(OC)c1OC", "test": "enzyme activity, inhibitor", "conditions": "0.1 µM", "endpoint": "inhibition", "value": "1%"}
{"SMILES": "C=CC(=O)Nc1cc(Nc2nccc(Nc3cc(Cl)c(F)cc3C(C)(C)O)n2)c(OC)cc1N1CC[C@@H](N(C)C)C1", "test": "enzyme activity, inhibitor", "conditions": "1 µM", "endpoint": "inhibition", "value": "12%"}
{"SMILES": "CN([C@@H]1CCc2c(CC(=O)O)c3cc(S(C)(=O)=O)ccc3n2C1)S(=O)(=O)c1ccc(F)cc1", "test": "cell-free assay, competition with immobilised ligand", "conditions": "1 µM", "endpoint": "remaining binding", "value": "100%"}
{"SMILES": "Nc1ncnc2occ(-c3ccc(NC(=O)Nc4cc(C(F)(F)F)ccc4F)cc3)c12", "test": "cell-free assay", "conditions": "20 µM", "endpoint": "remaining signal", "value": "7.6%"}
{"SMILES": "CC1=C(C#N)C(c2ccc3c(c2)c(NC(=O)c2ccccc2C)nn3C)C(C#N)=C(C)N1", "test": "cell-free assay, competition with immobilised ligand", "conditions": "1 µM", "endpoint": "remaining binding", "value": "99%"}
{"SMILES": "Cc1ccc(C(=O)Nc2ccc(CN3CCN(C)CC3)c(C(F)(F)F)c2)cc1C#Cc1cnc2cccnn12", "test": "enzyme activity", "conditions": "23.5 nM", "endpoint": "remaining activity", "value": "99%"}
